The source of these data is ChEMBL document CHEMBL1944567, “Synthesis, biological evaluation, and molecular modeling of chalcone derivatives as potent inhibitors of Mycobacterium tuberculosis protein tyrosine phosphatases (PtpA and PtpB)” (J Med Chem, 2012).

Data set [1] addresses T1, Low molecular weight protein-tyrosine phosphatase A (Mycobacterium tuberculosis) (UniProt P9WIA1).
T1 sequence (whole entry): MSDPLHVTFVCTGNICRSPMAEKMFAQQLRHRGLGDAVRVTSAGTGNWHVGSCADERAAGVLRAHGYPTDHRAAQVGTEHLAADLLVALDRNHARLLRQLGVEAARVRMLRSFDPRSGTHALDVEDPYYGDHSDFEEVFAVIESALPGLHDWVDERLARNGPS
The data set can be described thus: Inhibition of Mycobacterium tuberculosis PTP-A using p-nitrophenyl phosphate as substrate at 25 uM measured for 10 mins by spectrofluorimetry. An outline of the steps:
(§1)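 Single-point screen at 25 μM final compound, added from 1.0 × 10−3 M DMSO stock, with recombinant Mtb PtpA or PtpB (0.4 μg/μL final) in 20 mM imidazole pH 7.0 with 40 mM pNPP. Reaction started by adding enzyme. p-Nitrophenol release read at 410 nm every min for 10 min at 37 °C. Residual activity was taken from the absorbance difference between 6 and 2 min; two experiments, each in triplicate.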

In data set [2] the target is T2, Phosphotyrosine-protein phosphatase PTPB (Mycobacterium tuberculosis) (UniProt P96830).
T2 sequence (whole entry): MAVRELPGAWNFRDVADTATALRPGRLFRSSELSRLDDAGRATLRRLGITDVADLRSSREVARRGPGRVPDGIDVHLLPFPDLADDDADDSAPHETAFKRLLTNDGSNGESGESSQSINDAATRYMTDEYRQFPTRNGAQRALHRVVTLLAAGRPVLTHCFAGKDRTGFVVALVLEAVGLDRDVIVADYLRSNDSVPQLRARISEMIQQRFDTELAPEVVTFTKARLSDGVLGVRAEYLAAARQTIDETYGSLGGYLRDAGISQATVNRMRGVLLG
The data set can be described thus: Inhibition of Mycobacterium tuberculosis PTP-B using p-nitrophenyl phosphate as substrate at 25 uM measured for 10 mins by spectrofluorimetry. An outline of the steps: as §1

Data set [3] is described as follows: Solubility of the compound. It is filed as physicochemical.

Broadly, the inhibition is the change of the read-out against control, counted positive when it falls. In the case of `N#Cc1ccc(/C=C/C(=O)c2ccc3c(c2)OCO3)cc1`, the inhibition in data set [1] stood at 4%; in data set [2], 0%. In addition, the solubility entry in data set [3] is “soluble”.

In the case of `Cc1ccc(/C=C/C(=O)c2ccc3ccccc3c2)cc1`, the figures for the inhibition in data set [1] and in data set [2] were 8% and 28%, respectively. The solubility result in data set [3] was “soluble”.

With `COc1cc(OC)c(OC)cc1/C=C/C(=O)c1ccc2ccccc2c1`, the inhibition in data set [1] was determined as 7%; in data set [2] it was 0%. Moreover, the solubility entry in data set [3] is “soluble”.

`CCCCOc1ccc(/C=C/C(=O)c2ccc3ccccc3c2)cc1`: the inhibition in data set [1] was determined as 8%; in data set [2] it was 17%. For the same compound, the solubility result in data set [3] is “soluble”.

For `O=C(/C=C/c1cc(Cl)cc(Cl)c1)c1ccc2ccccc2c1`, the inhibition in data set [1] was found to be 19%; in data set [2] it was 29%. Besides, the solubility entry in data set [3] is “soluble”.

As to `O=C(/C=C/c1cccc([N+](=O)[O-])c1)c1ccc2c(c1)OCO2`, the figures for the inhibition in data set [1] and in data set [2] were 23% and 22%, respectively. Moreover, in data set [3], the solubility result is on record as “soluble”.

Regarding `CN(C)c1ccc(/C=C/C(=O)c2ccc3c(c2)OCO3)cc1`, the inhibition in data set [1] was determined as 10%; in data set [2], 0%. Moreover, in data set [3], the solubility entry is “soluble”.

As to `COc1cc(/C=C/C(=O)c2ccc3c(c2)OCO3)cc(OC)c1OC`, the results for the inhibition in data set [1] and in data set [2] were 5% and 0%, respectively. The solubility entry in data set [3] was “soluble”.

As to `COc1cc(OC)c(OC)cc1/C=C/C(=O)c1ccc2c(c1)OCO2`, the inhibition in data set [1] and in data set [2] was 19% throughout. In addition, the solubility entry in data set [3] is listed as “soluble”.

Regarding `O=C1COc2ccc(C(=O)/C=C/c3ccc4ccccc4c3)cc2N1`, the inhibition in data set [1] is 0%; in data set [2], 24%. Moreover, the solubility entry in data set [3] is “soluble”.

In the case of `COc1ccc(/C=C/C(=O)c2ccc3c(c2)OCO3)cc1`, the inhibition worked out at 17% in data set [1] and 11% in data set [2]. Also, the solubility result in data set [3] is reported as “soluble”.

In the case of `O=C(/C=C/c1c(Cl)cccc1Cl)c1ccc2ccccc2c1`, the inhibition came to 16% in data set [1] and 0% in data set [2]. In data set [3], the solubility result is reported as “soluble”.

As for `O=C(/C=C/c1ccc(Cl)cc1)c1ccc2ccccc2c1`, the inhibition came out at 13% in data set [1] and 27% in data set [2]. In data set [3], the solubility entry is “soluble”.

On to `O=C(/C=C/c1cccc(C(F)(F)F)c1)c1ccc2ccccc2c1`, for which the inhibition in data set [1] worked out at 24%; in data set [2] it was 0%. Besides, the solubility entry in data set [3] is “soluble”.

As for `O=C(/C=C/c1ccc(Cl)c(C(F)(F)F)c1)c1ccc2c(c1)OCO2`, the inhibition in data set [1] and in data set [2] was 0% each time. Moreover, the solubility entry in data set [3] was “soluble”.

In the case of `COc1ccc2nc(Cl)c(/C=C/C(=O)c3ccc4ccccc4c3)cc2c1`, the inhibition in data set [1] was determined as 22%; in data set [2], 17%. Moreover, the solubility result in data set [3] was “soluble”.

For `O=C(/C=C/c1ccc(F)cc1)c1ccc2ccccc2c1`, the inhibition in data set [1] was 13%; in data set [2], 14%. In addition, the solubility result in data set [3] was “soluble”.

As to `COc1cccc(OC)c1/C=C/C(=O)c1ccc2c(c1)OCO2`, the values for the inhibition in data set [1] and in data set [2] were 4% and 0%, respectively. For the same compound, in data set [3], the solubility entry is reported as “soluble”.

In the case of `COc1cc(OC)c(/C=C/C(=O)c2ccc3c(c2)OCO3)c(OC)c1`, the results for the inhibition in data set [1] and in data set [2] were 5% and 0%, respectively. Besides, the solubility result in data set [3] is given as “soluble”.

With `O=C(/C=C/c1cccc(Br)c1)c1ccc2ccccc2c1`, the results for the inhibition in data set [1] and in data set [2] were 0% and 20%, respectively. Also, in data set [3], the solubility result is listed as “soluble”.

With `O=C(/C=C/c1ccc2c(c1)OCO2)c1ccc2c(c1)OCO2`, the inhibition in data set [1] came out at 6%; in data set [2], 0%. Also, in data set [3], the solubility entry is “soluble”.

Turning to `COc1cc(OC)c(C(=O)/C=C/c2ccc3c(c2)OCO3)cc1OC`, the inhibition in data set [1] is 8%; in data set [2], 29%. The solubility result in data set [3] is reported as “soluble”.

Take `O=C(/C=C/c1cc2ccccc2nc1Cl)c1ccc2c(c1)OCO2`: the inhibition in data set [1] came to 19%; in data set [2], 0%. For the same compound, the solubility result in data set [3] is recorded as “soluble”.

On to `O=C(/C=C/c1ccccc1)c1ccc2ccccc2c1`, for which the results for the inhibition in data set [1] and in data set [2] were 4% and 16%, respectively. Further, the solubility result in data set [3] is “soluble”.

For `COc1cccc(/C=C/C(=O)c2ccc3ccccc3c2)c1`, the inhibition in data set [1] came to 10%; in data set [2] it was 0%. In addition, the solubility entry in data set [3] is recorded as “soluble”.

For `O=C(/C=C/c1cccc2ccccc12)c1ccc2c(c1)OCO2`, the inhibition in data set [1] worked out at 8%; in data set [2] it was 0%. For the same compound, the solubility entry in data set [3] was “soluble”.

Turning to `O=C(/C=C/c1ccc(Cl)c(Cl)c1)c1ccc2ccccc2c1`, the inhibition in data set [1] was 11%; in data set [2], 28%. Moreover, the solubility entry in data set [3] was “soluble”.

`COc1cc(/C=C/C(=O)c2ccc3c(c2)OCO3)ccc1O`: the inhibition in data set [1] and in data set [2] was 0% in each case. Besides, in data set [3], the solubility result is recorded as “soluble”.

Regarding `COc1cc(OC)cc(C(=O)/C=C/c2ccc3ccccc3c2)c1`, the inhibition in data set [1] turned out to be 0%; in data set [2], 10%. Moreover, in data set [3], the solubility entry is listed as “soluble”.

For `O=C(/C=C/c1cccc(Br)c1)c1ccc2c(c1)OCO2`, the inhibition is 5% in data set [1] and 0% in data set [2]. Further, the solubility entry in data set [3] is “soluble”.

On to `O=C(/C=C/c1ccccc1Cl)c1ccc2c(c1)OCO2`, for which the inhibition is 5% in data set [1] and 0% in data set [2]. In data set [3], the solubility entry is recorded as “soluble”.

Turning to `COc1cc(OC)c(C(=O)/C=C/c2ccc3ccccc3c2)cc1OC`, the inhibition in data set [1] came to 22%; in data set [2] it was 14%. Further, the solubility result in data set [3] is listed as “soluble”.

With `O=C(/C=C/c1ccc2ccccc2c1)c1cc(Cl)ccc1Cl`, the inhibition in data set [1] was determined as 0%; in data set [2], 20%. Besides, in data set [3], the solubility result was “soluble”.

Take `O=C(/C=C/c1cccc(Cl)c1)c1ccc2c(c1)OCO2`: the inhibition came to 23% in data set [1] and 0% in data set [2]. The solubility entry in data set [3] is listed as “soluble”.

In the case of `O=C(/C=C/c1ccc(Br)cc1)c1ccc2ccccc2c1`, the inhibition in data set [1] worked out at 8%; in data set [2], 24%. Besides, in data set [3], the solubility entry is recorded as “soluble”.

`Cc1ccc(/C=C/C(=O)c2ccc3c(c2)OCO3)cc1`: the inhibition is 14% in data set [1] and 0% in data set [2]. Also, the solubility result in data set [3] is listed as “soluble”.

On to `O=C(/C=C/c1ccc2ccccc2c1)c1ccc2c(c1)OCO2`, for which the inhibition in data set [1] turned out to be 12%; in data set [2] it was 15%. Besides, in data set [3], the solubility entry is listed as “soluble”.

For `O=C(/C=C/c1ccc(Cl)c(C(F)(F)F)c1)c1ccc2ccccc2c1`, the inhibition in data set [1] turned out to be 13%; in data set [2], 0%. Also, the solubility entry in data set [3] was “soluble”.

With `COc1cc(/C=C/C(=O)c2ccc3c(c2)OCO3)ccc1OCc1ccccc1`, the inhibition in data set [1] was 12%; in data set [2], 0%. Besides, the solubility entry in data set [3] is listed as “soluble”.

For the compound `COc1cccc(/C=C/C(=O)c2ccc3c(c2)OCO3)c1`, the inhibition came out at 10% in data set [1] and 0% in data set [2]. The solubility entry in data set [3] is on record as “soluble”.

For `O=C(/C=C/c1ccc(-c2ccccc2[N+](=O)[O-])o1)c1ccc2ccccc2c1`, the inhibition in data set [1] stood at 9%; in data set [2], 7%. Further, the solubility entry in data set [3] is recorded as “soluble”.

Take `COc1ccc(OC)c(C(=O)/C=C/c2ccc(OCc3ccccc3)c(OC)c2)c1`: the inhibition in data set [1] was found to be 12%; in data set [2], 16%. Besides, the solubility result in data set [3] is “soluble”.

On to `O=C(/C=C/c1ccccc1Cl)c1ccc2ccccc2c1`, for which the inhibition was determined as 0% in data set [1] and 13% in data set [2]. The solubility result in data set [3] is “soluble”.

Take `O=C(/C=C/c1ccc(-c2ccccc2[N+](=O)[O-])o1)c1ccc2c(c1)OCO2`: the inhibition was found to be 19% in data set [1] and 10% in data set [2]. For the same compound, the solubility entry in data set [3] is on record as “soluble”.

`O=C(/C=C/c1ccccc1F)c1ccc2c(c1)OCO2`: the inhibition in data set [1] amounted to 9%; in data set [2], 0%. In addition, in data set [3], the solubility result is reported as “soluble”.

For the compound `O=C(/C=C/c1cccs1)c1ccc2c(c1)OCO2`, the inhibition in data set [1] was found to be 7%; in data set [2], 0%. Besides, the solubility result in data set [3] was “soluble”.

For the compound `O=C(/C=C/c1cccc(Cl)c1)c1ccc2ccccc2c1`, the inhibition in data set [1] amounted to 7%; in data set [2] it was 0%. In data set [3], the solubility result is “soluble”.

Take `COc1cc(OC)c(C(=O)/C=C/c2ccc3c(c2)OCO3)c(OC)c1`: the inhibition in data set [1] worked out at 0%; in data set [2] it was 15%. Also, in data set [3], the solubility entry is reported as “soluble”.
